# How the values were obtained:
# [1] = AUC in Sprague-Dawley rat at 1 mg/kg, iv; format: ADME, organism-based; parameters: dose 1 mg/kg, route intravenous; conditions: plasma
# Summary of the method: (§1)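 Male Sprague-Dawley rats received a single intravenous (1 mg/kg) or oral (10 or 50 mg/kg) dose. Plasma pharmacokinetic parameters were derived from these profiles.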
# Blood = assay: Antiinflammatory activity in human whole blood assessed as inhibition of TNF-alpha-induced IL-8 production after overnight incubation by ELISA; format: functional, tissue-based
# [2] = Half life in Sprague-Dawley rat at 1 mg/kg, iv; format: ADME, organism-based; parameters: dose 1 mg/kg, route intravenous; conditions: in vivo; summary of the method: as §1
# MG-63 = assay: Induction of glutamine synthase expression in human MG63 cells after overnight incubation by spectrophotometry; format: cell-based
# Glucocorticoid receptor [3] = target: T1, Glucocorticoid receptor (Homo sapiens, UniProt P04150); assay: Transactivation activity at glucocorticoid receptor alpha human 13D3/Huh7 cells assessed as induction of TAT activity after 4 hrs by spectrophotometry; format: cell-based, Huh-7
# T1 sequence (P04150 whole entry): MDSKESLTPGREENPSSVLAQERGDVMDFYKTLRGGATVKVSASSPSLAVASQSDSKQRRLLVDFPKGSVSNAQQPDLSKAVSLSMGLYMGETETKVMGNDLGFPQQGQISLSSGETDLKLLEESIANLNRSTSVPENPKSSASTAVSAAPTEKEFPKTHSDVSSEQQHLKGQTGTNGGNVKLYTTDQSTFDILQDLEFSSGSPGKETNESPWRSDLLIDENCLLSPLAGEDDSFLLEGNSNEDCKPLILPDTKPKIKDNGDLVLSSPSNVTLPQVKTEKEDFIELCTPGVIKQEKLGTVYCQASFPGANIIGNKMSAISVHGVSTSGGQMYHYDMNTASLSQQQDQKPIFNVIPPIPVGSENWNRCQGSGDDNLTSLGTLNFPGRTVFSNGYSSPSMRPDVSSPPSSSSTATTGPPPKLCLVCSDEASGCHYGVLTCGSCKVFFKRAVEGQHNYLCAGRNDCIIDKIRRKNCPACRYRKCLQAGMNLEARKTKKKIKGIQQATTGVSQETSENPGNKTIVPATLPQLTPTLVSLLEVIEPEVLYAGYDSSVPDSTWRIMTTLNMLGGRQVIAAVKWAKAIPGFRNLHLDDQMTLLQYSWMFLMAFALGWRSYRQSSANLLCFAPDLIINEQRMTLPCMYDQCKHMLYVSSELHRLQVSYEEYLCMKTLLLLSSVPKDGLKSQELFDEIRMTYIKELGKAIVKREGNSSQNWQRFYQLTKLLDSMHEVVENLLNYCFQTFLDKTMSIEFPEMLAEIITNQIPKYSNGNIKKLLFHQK
# Glucocorticoid receptor [4] = target: T1, Glucocorticoid receptor; assay: Transrepression activity at glucocorticoid receptor alpha in IL-1beta-stimulated human A549 cells assessed as inhibition of NFkappaB-dependent E-selectin transcription by luciferase reporter gene assay; format: cell-based
# SAOS-2 = assay: Induction of alkaline phosphatase expression in human Saos2 cells after 3 days by spectrophotometry; format: cell-based; conditions: SAOS-2, 72 h
# Rattus norvegicus = assay: Antiinflammatory activity in po dosed Freund's complete adjuvant-induced Lewis rat arthritis model assessed as reduction in paw swelling administered once daily for 21 days; format: functional; conditions: 504 h
# Summary of the method: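 Male Lewis rats were inoculated with Mycobacterium butyricum in incomplete Freund's adjuvant. Oral dosing was daily and preventative, running from day 0 to day 21. Onset and progression of arthritis were followed, and ED50 was estimated from the dose response.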
# Androgen receptor = target: T2, Androgen receptor (Homo sapiens, UniProt P10275); assay: Displacement of fluorescently labeled ligand from androgen receptor by fluorescence polarization assay
# T2 sequence (P10275 whole entry): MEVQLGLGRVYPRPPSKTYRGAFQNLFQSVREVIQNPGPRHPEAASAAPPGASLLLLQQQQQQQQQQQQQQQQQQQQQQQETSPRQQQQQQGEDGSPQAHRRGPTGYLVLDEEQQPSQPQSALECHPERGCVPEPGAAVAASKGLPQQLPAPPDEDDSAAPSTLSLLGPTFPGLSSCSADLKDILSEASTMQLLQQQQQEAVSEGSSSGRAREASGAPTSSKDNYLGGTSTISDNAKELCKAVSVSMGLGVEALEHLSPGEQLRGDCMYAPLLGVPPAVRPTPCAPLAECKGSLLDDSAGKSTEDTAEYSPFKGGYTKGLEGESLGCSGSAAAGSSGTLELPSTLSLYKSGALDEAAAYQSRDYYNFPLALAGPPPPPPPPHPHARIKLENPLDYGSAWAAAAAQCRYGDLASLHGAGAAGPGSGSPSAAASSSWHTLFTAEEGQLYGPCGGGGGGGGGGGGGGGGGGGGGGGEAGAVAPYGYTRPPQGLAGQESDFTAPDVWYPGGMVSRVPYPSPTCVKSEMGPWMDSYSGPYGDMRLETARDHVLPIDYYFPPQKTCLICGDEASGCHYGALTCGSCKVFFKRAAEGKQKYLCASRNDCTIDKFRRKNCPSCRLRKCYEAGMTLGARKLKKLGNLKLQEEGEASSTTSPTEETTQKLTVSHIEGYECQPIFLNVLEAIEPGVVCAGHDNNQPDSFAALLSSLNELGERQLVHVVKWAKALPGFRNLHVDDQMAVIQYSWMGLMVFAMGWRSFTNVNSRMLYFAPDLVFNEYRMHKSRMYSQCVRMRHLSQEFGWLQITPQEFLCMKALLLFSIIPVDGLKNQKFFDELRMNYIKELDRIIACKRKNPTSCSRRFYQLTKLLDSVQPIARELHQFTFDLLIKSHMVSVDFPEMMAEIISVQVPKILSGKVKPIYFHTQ
# Summary of the method: (§2)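 Binding was measured by fluorescence polarization competition between compound and a fluorescent ligand for full-length receptor or ligand-binding domain. Values are means of at least two experiments.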
# Estrogen receptor = target: T3, Estrogen receptor (Homo sapiens, UniProt P03372); assay: Displacement of fluorescently labeled ligand from ERalpha receptor by fluorescence polarization assay; summary of the method: as §2
# T3 sequence (P03372 whole entry): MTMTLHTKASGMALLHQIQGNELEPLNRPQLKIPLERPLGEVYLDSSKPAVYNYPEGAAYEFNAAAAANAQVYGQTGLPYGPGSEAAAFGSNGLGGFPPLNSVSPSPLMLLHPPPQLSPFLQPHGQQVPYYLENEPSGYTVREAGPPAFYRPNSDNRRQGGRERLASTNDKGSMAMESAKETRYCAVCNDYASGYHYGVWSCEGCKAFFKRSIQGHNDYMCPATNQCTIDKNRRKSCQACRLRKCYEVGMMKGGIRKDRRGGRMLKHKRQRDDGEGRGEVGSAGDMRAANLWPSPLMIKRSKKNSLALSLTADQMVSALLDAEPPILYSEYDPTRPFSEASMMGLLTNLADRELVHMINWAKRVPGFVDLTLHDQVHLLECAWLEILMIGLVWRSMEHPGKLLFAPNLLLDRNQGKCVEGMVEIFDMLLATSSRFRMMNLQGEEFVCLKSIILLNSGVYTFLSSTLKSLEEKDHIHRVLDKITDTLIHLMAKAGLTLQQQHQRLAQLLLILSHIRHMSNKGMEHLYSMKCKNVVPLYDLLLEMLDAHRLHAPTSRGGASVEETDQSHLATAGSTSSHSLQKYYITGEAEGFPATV
# Glucocorticoid receptor [5] = target: T1, Glucocorticoid receptor; assay: Displacement of GS-red from glucocorticoid receptor by fluorescence polarization assay
Structure (SMILES),AUC [1] [ng·h/mL],EC50 (Blood) [µM],half-life [2] [min],EC50 (MG-63) [µM],EC50 (Glucocorticoid receptor [3]) [µM],EC50 (Glucocorticoid receptor [4]) [µM],Emax (SAOS-2) [%],ED50 (Rattus norvegicus) [mg/kg],Ki (Androgen receptor) [µM],Ki (Estrogen receptor) [µM],Ki (Glucocorticoid receptor [5]) [µM]
CN(C)C(=O)c1ccc(-c2ccc3c(n2)Oc2ccccc2[C@H]3C(C)(C)C(=O)Nc2nncs2)cc1F,342,1.47,36,0.044,0.15,0.0338,13,17,> 5,> 75,0.00194
CCN(C)C(=O)c1ccc(-c2ccc3c(n2)Oc2ccccc2[C@@H]3C(C)(C)C(=O)Nc2nncs2)cc1F,526,0.532,24,0.207,0.088,0.00689,24,8,> 5,> 75,0.00164

# From ChEMBL document CHEMBL1909630, “Azaxanthene based selective glucocorticoid receptor modulators: design, synthesis, and pharmacological evaluation of (S)-4-(5-(1-((1,3,4-thiadiazol-2-yl)amino)-2-methyl-1-oxopropan-2-yl)-5H-chromeno[2,3-b]pyridin-2-yl)-2-fluoro-N,N-dimethylbenzamide (BMS-776532) and its methylene homologue …” (J Med Chem, 2011)
